Experimental data from different studies.
Each line is one published result; the experiments were not run side by side.
Target: Serine/threonine-protein kinase 4 (STK4, Homo sapiens, UniProt Q13043)
Residues used in one study (Q13043 1-487): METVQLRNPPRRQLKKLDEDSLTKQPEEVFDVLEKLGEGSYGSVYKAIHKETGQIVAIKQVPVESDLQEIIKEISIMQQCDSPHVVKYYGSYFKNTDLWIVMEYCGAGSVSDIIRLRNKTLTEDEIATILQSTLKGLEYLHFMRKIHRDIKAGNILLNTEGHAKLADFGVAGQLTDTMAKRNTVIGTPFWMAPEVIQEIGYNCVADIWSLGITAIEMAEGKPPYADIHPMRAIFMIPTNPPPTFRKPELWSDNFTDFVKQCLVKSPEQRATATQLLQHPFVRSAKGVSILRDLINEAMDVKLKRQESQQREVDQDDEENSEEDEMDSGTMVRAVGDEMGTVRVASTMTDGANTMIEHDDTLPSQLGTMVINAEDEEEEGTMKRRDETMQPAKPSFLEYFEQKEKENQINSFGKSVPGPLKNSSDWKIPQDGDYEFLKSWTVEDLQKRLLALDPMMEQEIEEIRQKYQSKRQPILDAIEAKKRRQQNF

SMILES | assay | setting | endpoint | result
Clc1cccc(-c2c[nH]c3nccc(N4CCOCC4)c23)c1 | thermal stability, DSF | 20 µM | ΔTm | > 8 °C
COc1ncccc1-c1cnn2ccc(N3CCN(C(=O)OC(C)C)CC3)nc12 | binding, competition with immobilised ligand | 1 µM | remaining binding | 40%
Cn1cc(-c2cccc(N3CCc4c(sc5c4CC(C)(C)C5)C3=O)c2CO)cc(Nc2ccncn2)c1=O | enzyme activity, inhibitor | 1 µM | inhibition | -4%
O=c1[nH]c2ccccc2n1C1CCN(Cc2ccc(-c3[nH]c4cc5ncnc5cc4nc3-c3ccccc3)cc2)CC1 | cell-free assay | 0.5 µM | remaining signal | 95.2%
Cn1cncc1[C@](O)(COc1ccc(C#N)cc1-c1ccc(OC(F)(F)F)cc1)c1ccc(C#N)cc1 | cell-free assay, competition with immobilised ligand | 1 µM | remaining binding | 86%
C#Cc1n[nH]c2c(-c3cn(C(C)c4ccccn4)c(=O)[nH]c3=O)cc(F)cc12 (stereo not drawn) | enzyme activity, inhibitor | 1 µM | inhibition | 3.7%
Cn1cc(-c2cc(F)cc(N3CCn4c(cc5c4CCCC5)C3=O)c2CO)cc(Nc2ccc(N3CCN(C4COC4)CC3)cn2)c1=O | enzyme activity, inhibitor | 0.1 µM | inhibition | 13%
C#Cc1n[nH]c2c(-c3cn([C@@H](C)c4ccccc4)c(=O)[nH]c3=O)cc(F)cc12 | enzyme activity, inhibitor | 0.1 µM | inhibition | -0.9%
NC(=O)c1cccc(-c2c[nH]c3ncnc(N4CCOCC4)c23)c1 | thermal stability, DSF | 20 µM | ΔTm | > 8 °C
Cc1nn(C)cc1-c1nc2c(N3CCN(Cc4ccc(Cl)cc4)CC3)c(Cl)cnc2[nH]1 | binding, competition with immobilised ligand | 1 µM | remaining binding | 100%
Nc1ncc(-c2nc(N3CCOCC3)nc(N3CCOCC3)n2)c(C(F)F)n1 | binding, competition with immobilised ligand | 10 µM | remaining binding | 86%
CC(C)(C)c1cc(C=C(C#N)C#N)cc(Br)c1O | enzyme activity, inhibitor | 0.5 µM | remaining activity | 90.5%
